Here are results for eight molecules from ChEMBL document CHEMBL1128723, “Orally bioavailable benzisothiazolone inhibitors of human leukocyte elastase” (J Med Chem, 1995).

Series [1] can be described thus: Oral bioavailability in Beagle dogs at oral dose of 20 mg/kg and an intravenous dose of 5 mg/kg was administered. Format: ADME, organism-based, Canis lupus familiaris. The note with it: dog, in vivo, read-out: BA. The method in brief: (§1)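 Fasted rats, beagle dogs or cynomolgus monkeys were dosed orally at 20 mg/kg (one compound at 10 mg/kg) or iv at 5 mg/kg. Vehicles were mainly 0.05% lactic acid in water (oral) or 5% dextrose/0.05% lactic acid (iv). Blood was drawn at intervals, extracted with toluene/hexane (9:1) containing internal standard, and parent quantified by reverse-phase HPLC.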

The nature of series [2]: Compound was tested for the half life time period in rat blood. The format is ADME, organism-based. In a few lines: (§2)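 Fresh heparinized blood from rats, hamsters, beagle dogs and cynomolgus monkeys was used within 4 h of collection. Compound was added from DMSO to a starting concentration of 100 μM and incubated at 37 °C with sampling at intervals. Samples were quenched with acetonitrile/TFA and the supernatant assayed by reverse-phase HPLC for loss of parent, giving the half-life. Control incubations were run with each assay.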

Series [3] is described as follows: Compound was tested for the half life time period in dog jejunum. Format: ADME, organism-based, Canis lupus familiaris. In a few lines:
(§3)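 Jejunum (fresh-frozen animal tissue or unused human transplant tissue) was homogenized in pH 7.2 modified Ringer's buffer, spun at 9000g, and the supernatant kept. Compound was added from DMSO at 100 μM starting concentration and incubated at 37 °C, sampled at intervals. Samples were acetonitrile-quenched and parent measured by RP-HPLC to give the half-life.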

Series [4] in a line: Human tissue stability for the compound was determined by its half life time period in human liver. The format is ADME, organism-based. The method in brief:
(§4)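 Liver S9 was prepared by homogenizing in 50 mM Na/K phosphate/KCl buffer and spinning at 9000g for 20 min. S9 was used at 8 mg/mL protein with an NADPH-generating system and preincubated 5 min at 37 °C. Compound was added from DMSO at 100 μM starting concentration and incubated at 37 °C. Parent disappearance was followed by RP-HPLC over time to give the half-life.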

Series [5] can be described thus: Compound was tested for the half life time period in rat liver S9. Format: ADME, S9 fraction. The method in brief: as §4
Series [6] is described as follows: Maximum plasma concentration in Beagle dogs at oral dose of 20 mg/kg and an intravenous dose of 5 mg/kg was administered. The format is ADME, organism-based, Canis lupus familiaris. The note with it: dog. In a few lines: as §1
Series [7] can be described thus: Compound was tested for in vivo bioavailability in monkey. The format is ADME, organism-based. The note with it: simiiformes, read-out: Bioavailabiility. The method in brief:
as §1

Series [8] is described as follows: Compound was tested for the half life time period in monkey liver S9. Format: ADME, subcellular, S9 fraction. The note with it: simiiformes. The method in brief:
as §4

Series [9] can be described thus: Compound was tested for the half life time period in monkey jejunum. To be noted: simiiformes. Format: ADME, tissue-based. In a few lines:
as §3

Series [10] in a line: Compound was tested for half life time period in hamster liver S9. Format: ADME, S9 fraction. The note with it: cricetinae. In a few lines: as §4
Series [11] can be described thus: Compound was tested for in vivo bioavailability in rat. Format: ADME, organism-based. The note with it: read-out: Bioavailabiility. In a few lines:
as §1

A short description of series [12]: Compound was tested for the half life time period in dog blood. The format is ADME, organism-based, Canis lupus familiaris. In a few lines: as §2
Series [13] is described as follows: Compound was tested for in vivo bioavailability in dog. The format is ADME, organism-based, Canis lupus familiaris. The note with it: read-out: Bioavailabiility. The method in brief: as §1
Series [14] is described as follows: Compound was tested for half life time period in hamster jejunum. The format is ADME, organism-based. The note with it: cricetinae. In a few lines: as §3
A short description of series [15]: Compound was tested for half life time period in hamster blood. The format is ADME, organism-based. To be noted: cricetinae. In a few lines: as §2
Series [16] can be described thus: Human tissue stability for the compound was determined by its half life time period in human blood. The format is ADME, organism-based.
The subject of series [17] is Cricetinae gen. sp. Description: Compound was tested for effective dose required for the inhibition of human leukocyte elastase in the HLE-induced hamster hemorrhage model. The format is functional, Cricetulus griseus.
The nature of series [18]: Compound was tested for the half life time period in rat jejunum. Format: ADME, organism-based. In a few lines: as §3
A further series has as its target T1, Neutrophil elastase (Homo sapiens, UniProt P08246).
T1 sequence (P08246 whole entry): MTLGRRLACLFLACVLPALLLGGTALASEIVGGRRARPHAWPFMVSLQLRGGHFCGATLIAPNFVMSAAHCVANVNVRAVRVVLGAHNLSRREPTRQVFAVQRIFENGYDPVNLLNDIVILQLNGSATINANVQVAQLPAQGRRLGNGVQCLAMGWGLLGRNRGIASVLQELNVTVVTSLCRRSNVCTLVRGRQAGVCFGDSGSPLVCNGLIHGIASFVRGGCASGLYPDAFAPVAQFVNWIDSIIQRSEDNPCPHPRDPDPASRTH
Description: Potency of inhibition against human leukocyte elastase (HLE) expressed as an apparent binding constant.

A short description of series [19]: Human tissue stability for the compound was determined by its half life time period in human jejunum. Format: ADME, organism-based. In a few lines: as §3
Series [20] is described as follows: Compound was tested for plasma concentration in Beagle dogs at oral dose of 20 mg/kg and an intravenous dose of 5 mg/kg was administered. Format: ADME, organism-based, Canis lupus familiaris. The note with it: dog. In a few lines: as §1
Series [21] can be described thus: Compound was tested for the half life time period in monkey blood. The format is ADME, tissue-based. To be noted: simiiformes. The method in brief: as §2
A short description of series [22]: Compound was tested for in vivo bioavailability in hamsters. The format is ADME, organism-based. The note with it: cricetinae, read-out: Bioavailabiility.
The nature of series [23]: Compound was tested for the half life time period in dog liver S9. The format is ADME, Canis lupus familiaris, S9 fraction. The method in brief:
as §4

Series [24] deals with Cricetinae gen. sp. The series can be described thus: Inhibitory activity was determined against HLE-induced hamster hemorrhage model by intravenous administration at a dose of 1 mg/kg. The format is functional, Cricetulus griseus.
The test system of series [25] is Cricetinae gen. sp. The series can be described thus: Effective dose required for the inhibition of human leukocyte elastase in the HLE-induced hamster hemorrhage model. Format: functional, Cricetulus griseus.

Each structure is given as a SMILES string. Some results are limits rather than exact numbers.

Regarding `COc1cc(C(C)C)c2c(c1)S(=O)(=O)N(COC(=O)c1c(Cl)ccc(OCCN3CCOCC3)c1Cl)C2=O`, the bioavailability was 21% in series [1]; less than 1% in [7]; 1% in [11]; 21% in series [13]; less than 3% in [22]. Also, the half-life (commonly the time in which the quantity being followed falls by half) in series [2] was 6 min; in series [3], 394 min; in series [4], 37.3 min; in series [5], 12.4 min; in series [8], 2.9 min; in [9] it was 32.3 min. The half-life in series [10] was less than 5 min; in series [12], 90 min; in series [14] it was 1.3 min; in series [15] it was 259 min; in [16] it was 36 min; in series [18] it was 60.8 min. The half-life in series [19] stood at 170 min; in series [20], 137 min; in series [21], 57.2 min; in series [23] it was 30.2 min. Further, the maximum concentration (Cmax) (in general, the maximum level reached in the sampled fluid or tissue) in [6] amounted to 1200 ng/mL. Also, it took a dose of 3 mg/kg to reach the 50% effect level in the series on Cricetinae gen. sp. [17] (ED50). The Ki at Neutrophil elastase worked out at 0.013 nM.

In the case of `CC(C)c1cc(O)cc2c1C(=O)N(COC(=O)c1c(Cl)ccc(S(=O)(=O)N3CCN(C)CC3)c1Cl)S2(=O)=O`, the bioavailability in [1] amounted to 8%. In addition, the half-life was 40.2 min in series [4], greater than 1200 min in series [16], 113 min in series [19] and 23 min in series [20]. The maximum concentration (Cmax) in series [6] stood at 220 ng/mL. Also, the Ki on Neutrophil elastase was determined as 0.2 nM.

In the case of `CC(C)c1cccc2c1C(=O)N(COC(=O)c1c(Cl)ccc(OCCN3CCOCC3)c1Cl)S2(=O)=O`, the half-life in [4] was 4.9 min; in series [16] it was 20 min; in [19], 13 min. Besides, at 1 mg/kg the inhibition in vivo in the series on Cricetinae gen. sp. [24] was 87%. Also, the Ki at Neutrophil elastase came out at 0.008 nM.

Molecule `COc1cc(C(C)C)c2c(c1)S(=O)(=O)N(COC(=O)c1c(Cl)ccc(OCC(=O)O)c1Cl)C2=O` had a half-life in series [16] of less than 15 min. In addition, the Ki at Neutrophil elastase was determined as 0.011 nM.

Consider `COc1cc(C(C)C)c2c(c1)S(=O)(=O)N(COC(=O)c1c(Cl)ccc(S(=O)(=O)N(C)CCN(C)C)c1Cl)C2=O`, for which the bioavailability in series [1] stood at 14%. Also, the half-life in series [4] stood at 23.9 min; in series [16], 130 min; in [19], 80 min; in series [20], 74 min. Further, the Cmax in series [6] turned out to be 300 ng/mL. The Ki on Neutrophil elastase is 0.013 nM.

Consider `COc1cc(C(C)C)c2c(c1)S(=O)(=O)N(COC(=O)c1c(Cl)ccc(S(=O)(=O)N3CCN(C)CC3)c1Cl)C2=O`, for which the bioavailability in series [1] turned out to be 21%. Moreover, the half-life in series [4] was 28.9 min; in series [16], 90 min; in [19], 99 min; in series [20], 78 min. Also, the peak level in series [6] (Cmax) was 390 ng/mL. In addition, the Ki at Neutrophil elastase was determined as 0.011 nM.

With `COc1cc(C(C)C)c2c(c1)S(=O)(=O)N(COC(=O)c1c(Cl)ccc(OCCN3CCCC3)c1Cl)C2=O`, the bioavailability in series [1] is 46%. In addition, the half-life in series [4] is 110 min; in series [16] it was 110 min; in series [19] it was 218 min; in series [20], 432 min. For the same molecule, the median effective dose (ED50) (commonly the dose that gives a 50% effect, or the effect in half of the subjects) in the series with Cricetinae gen. sp. [25] is 1 mg/kg. The concentration in [6] peaked (Cmax) at 325 ng/mL. Further, the Ki on Neutrophil elastase came out at 0.014 nM.

With `O=C1c2ccccc2S(=O)(=O)N1CSc1nnnn1-c1ccccc1`, the half-life in [16] was less than 5 min.
